ChEMBL document CHEMBL2429868, “Structural optimization of quinolon-4(1H)-imines as dual-stage antimalarials: toward increased potency and metabolic stability” (J Med Chem, 2013)
Converted amounts (≈) assume the structure as drawn. The source made the active and inactive calls. The rule behind the calls is not given here.

Columns and labels:
Plasmodium berghei [1] = experiment: Potency index, ratio of primaquine IC50 to compound IC50 for liver stage of Plasmodium berghei infected in human HuH7 cells; type: functional, Huh-7
Plasmodium berghei [2] = experiment: Antiplasmodial activity against liver stage of Plasmodium berghei infected in human HuH7 cells assessed as parasite growth inhibition incubated for 1 hr prior to parasite infection measured after 48 hrs; type: functional, organism-based; conditions: Huh-7, Liver
Summary of the method: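 Huh-7 cells (12 × 10^3/well) seeded the day before, given compound (10 mM MeOH stock diluted in medium) 1 h before adding 10 000 P. berghei PbGFP-Luccon sporozoites/well from mosquito salivary glands, then spun 1700g 5 min. Medium with compound renewed at 24 h. Luminescence read 48 h post-infection; IC50 by nonlinear regression of normalized dose–response.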

HEK-293T = experiment: Cytotoxicity against HEK293T cells; type: cell-based; conditions: Homo sapiens
Summary of the method: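 HEK293T seeded the day before in RPMI 1640 with 10% FBS, penicillin/streptomycin and 2 mM L-glutamine. Serial dilutions from DMSO were added for 48 h at 37 °C, 5% CO2. Then MTT for 3 h, formazan taken up in DMSO, absorbance read at 570 nm. EC50 by nonlinear regression of the concentration–response curve.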

[3] = Selectivity index, ratio of EC50 for HEK293T cells to IC50 for blood stage of chloroquine-resistant Plasmodium falciparum W2 infected in human RBC; type: functional, HEK-293T
Summary of the method: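 Ratio of two values. EC50: HEK293T cells seeded the previous day in RPMI 1640/10% FBS, given serial DMSO-diluted compound for 48 h at 37 °C, 5% CO2, then MTT for 3 h; formazan read at 570 nm and EC50 fitted by nonlinear regression. IC50: 48 h W2 blood-stage growth in human RBCs, scored by YOYO-1 flow cytometry.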

Plasmodium falciparum [4] = experiment: Antiplasmodial activity against blood stage of chloroquine-resistant Plasmodium falciparum W2 infected in human RBC assessed as parasite growth inhibition after 48 hrs by flow cytometric analysis; type: functional, organism-based; conditions: W2, 48 h
Liver microsomes [5] = experiment: Metabolic stability in rat liver microsomes assessed as compound remaining at 1 uM after 6 hrs by HPLC analysis in absence of NADPH-regenerating system; type: ADME, Microsome
Summary of the method: (§1)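 Compound at 1 μM incubated at 37 °C with pooled rat liver microsomes (0.2 mg protein/mL) in 10 mM phosphate buffer, pH 7.4. Reaction started with NADPH-regenerating system A (NADP+, glucose 6-phosphate, MgCl2) plus B (glucose 6-phosphate dehydrogenase); no-cofactor runs used water instead. Remaining compound measured after 6 h by RP-18 HPLC in acetonitrile/water 25:75, 1 mL/min.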

Plasmodium falciparum [6] = experiment: Antiplasmodial activity against Plasmodium falciparum 3D7 transfected with yeast GFP-tagged DHODH assessed as parasite growth inhibition; type: functional, organism-based
Plasmodium falciparum [7] = experiment: Antiplasmodial activity against Plasmodium falciparum 3D7 assessed as parasite growth inhibition; type: functional, organism-based
[8] = Metabolic stability in rat liver microsomes assessed as compound remaining at 1 uM after 6 hrs by HPLC analysis in presence of NADPH-regenerating system; type: ADME, Microsome; conditions: read-out: Stability; summary of the method: as §1
Huh-7 = experiment: Cytotoxicity against human HuH7 cells assessed as cell viability up to 5 uM by AlamarBlue assay; type: cell-based
Summary of the method: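 Huh-7 hepatoma cells in RPMI 1640 with 10% FCS, nonessential amino acids, glutamine and 10 mM HEPES pH 7, kept at 37 °C, 5% CO2. Treated as in the liver-stage infection assay. Viability read by AlamarBlue per manufacturer's protocol.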

[9] = Inhibition of hemozoin-like crystal formation after 5 days; type: functional; conditions: 120 h
Summary of the method: (§2)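 Hemozoin-like crystal stock sonicated 3 min and diluted in broth to 2 μM final (heme equivalents). Compounds from 25 mM DMSO stocks were 0.22-μm filtered and dosed at 0–1000 μM final. Incubated 37 °C, 5% CO2, 5 days, then scored for presence or absence of crystal growth. Run in triplicate.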

[10] = Inhibition of hemozoin-like crystal formation at 1 to 1000 uM after 5 days; type: functional; summary of the method: as §2
[11] = Chemical stability in aqueous buffer at pH 7.4 at 37 degC measured for 10 days; type: physicochemical; conditions: pH 7.4, 240 h
Summary of the method: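 Stability tested by holding compound in aqueous buffer at pH 7.4 (and pH 0.3) at 37 °C for 10 days.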

Liver microsomes [12] = experiment: Drug metabolism in rat liver microsomes assessed as quinoline metabolite formation through N-dealkylation of compound after 6 hrs by mass spectrophotometric analysis; type: ADME, Microsome
Plasmodium falciparum [13] = experiment: Inhibition of Plasmodium falciparum cytochrome bc1 complex using decylubiquinol as substrate at <= 10 uM by UV-visible spectrophotometric analysis

| Compound | IC50 (Plasmodium berghei [2]) [nM] | EC50 (HEK-293T) [nM] | Selectivity Index [3] | IC50 (Plasmodium falciparum [4]) [nM] | Stability (Liver microsomes [5]) | remaining at 6 h, 1 µM [8] [%] | Activity (Huh-7) | other results |
| --- | --- | --- | --- | --- | --- | --- | --- | --- |
| c1ccc(-c2ccc(/N=c3\ccn(CCCN4CCCCC4)c4cc(-c5cnc6ccccc6c5)ccc34)cc2)cc1 | 710 | 7680 | 143 | 53.7 |  |  |  | Ratio IC50 (Plasmodium berghei [1]): > 10 |
| FC(F)(F)c1ccc2/c(=N/c3ccc(-c4ccccc4)cc3)ccn(CCCN3CCCCC3)c2c1 |  | 56800 | 158 | 360 | Stable | 65 |  | IC50 (Plasmodium falciparum [6]): 195 nM; IC50 (Plasmodium falciparum [7]): 136 nM |
| CCN(CC)CCCCn1cc/c(=N\c2ccc(-c3ccccc3)cc2)c2ccc(C(F)(F)F)cc21 |  | > 100000 | >1988 | 50.3 | Stable | 81.5 |  |  |
| Fc1ccc(-c2ccc3/c(=N/c4ccccc4)ccn(CCCN4CCCCC4)c3c2)cc1 | 1380 | > 100000 | >463 | 216 |  |  |  |  |
| Cc1ccc(/N=c2\ccn(CCCN3CCCCC3)c3cc(Cl)ccc23)cc1 |  | > 100000 | >302 | 331 |  |  |  |  |
| FC(F)(F)c1ccc2c(c1)/c(=N/c1ccc(-c3ccccc3)cc1)ccn2CCCN1CCCCC1 |  | 23700 | 38 | 631 |  |  | Non-toxic | MIC [9]: 1000 µM (≈ 490 µg/mL) |
| FC(F)(F)c1ccc2/c(=N/c3ccc(-c4ccccc4)cc3)ccn(CCN3CCCC3)c2c1 |  | > 100000 | >442 | 226 | Stable | 79 | Non-toxic | inhibition [10]: inactive |
| Clc1ccc2/c(=N/c3ccc(Oc4ccccc4)cc3)ccn(CCCN3CCCCC3)c2c1 |  | 30600 | 191 | 160 | Stable | 73 | Non-toxic | MIC [9]: 500 µM (≈ 236 µg/mL) |
| Fc1ccc(-c2ccc3/c(=N/c4ccc(-c5ccccc5)cc4)ccn(CCCN4CCCCC4)c3c2)cc1 | 2070 | 7630 | 138 | 55.4 |  |  | Non-toxic | MIC [9]: 500 µM (≈ 258 µg/mL) |
| CCN(CC)CCCC(C)Nc1ccnc2cc(Cl)ccc12 (stereo not given) [CHLOROQUINE] |  |  |  |  |  |  |  | MIC [9]: 125 µM (≈ 40 µg/mL) |
| Clc1ccc2/c(=N/c3ccc(-c4ccccc4)cc3)ccn(CCN3CCCC3)c2c1 | 3460 | > 100000 | >900 | 111 |  |  |  | IC50 (Plasmodium falciparum [6]): 186 nM; IC50 (Plasmodium falciparum [7]): 177 nM |
| Clc1ccc2/c(=N/c3ccccc3)ccn(CCCN3CCCCC3)c2c1 |  | > 100000 | >366 | 273 |  |  | Non-toxic | inhibition [10]: inactive |
| c1ccc(-c2ccc(/N=c3\ccn(CCCN4CCCCC4)c4cc(Nc5ccccn5)ccc34)cc2)cc1 | 440 | 7340 | 21 | 357 |  |  |  | Ratio IC50 (Plasmodium berghei [1]): > 10 |
| Clc1ccc2/c(=N/c3ccc(-c4ccccc4)cc3)ccn(CCCN3CCCCC3)c2c1 |  | 41800 | 290 | 144 |  |  |  | IC50 (Plasmodium falciparum [6]): 52.3 nM; IC50 (Plasmodium falciparum [7]): 73.7 nM |
| Clc1ccc2c(c1)/c(=N/c1ccc(-c3ccccc3)cc1)ccn2CCCN1CCCCC1 |  | 21800 | 219 | 99.7 | Stable | 75 | Non-toxic | Stability [11]: Stable; MIC [9]: 1000 µM (≈ 456 µg/mL); Drug metabolism (Liver microsomes [12]): Active |
| Clc1ccc(/N=c2\ccn(CCCN3CCCCC3)c3cc(Cl)ccc23)cc1 | 2700 | > 100000 | >386 | 259 |  |  | Non-toxic | inhibition [10]: inactive |
| CCN(CC)CCn1cc/c(=N\c2ccc(-c3ccccc3)cc2)c2ccc(C(F)(F)F)cc21 | 4610 | 38500 | 73 | 525 | Stable | 80.4 | Non-toxic | inhibition [10]: inactive |
| GENTAMICIN |  |  |  |  |  |  |  | inhibition [10]: inactive |
| Fc1ccc(/N=c2\ccn(CCCN3CCCCC3)c3cc(Cl)ccc23)cc1 | 4780 | > 100000 | >271 | 369 |  |  | Non-toxic | inhibition [10]: inactive |
| CCN(CC)CCCn1cc/c(=N\c2ccc(-c3ccccc3)cc2)c2ccc(Cl)cc21 |  | > 100000 | >662 | 151 |  |  |  |  |
| Clc1ccc2/c(=N/c3ccc(Br)cc3)ccn(CCCN3CCCCC3)c2c1 | 3010 | > 100000 | >1351 | 74 |  |  |  |  |
| CCN(CC)CCCn1cc/c(=N\c2ccc(-c3ccccc3)cc2)c2ccc(C(F)(F)F)cc21 |  | > 100000 | >694 | 144 |  |  |  |  |
| CCN(CC)CCCCn1cc/c(=N\c2ccc(-c3ccccc3)cc2)c2ccc(Cl)cc21 | 2650 | > 100000 | >1479 | 67.6 | Stable | 62.7 |  | inhibition (Plasmodium falciparum [13]): inactive; IC50 (Plasmodium falciparum [6]): 68.3 nM; IC50 (Plasmodium falciparum [7]): 64.7 nM |
| CCN(CC)CCn1cc/c(=N\c2ccc(-c3ccccc3)cc2)c2ccc(Cl)cc21 |  | 37100 | 74 | 498 | Stable | 68 |  |  |
